Reference: paper PMC6110378 (The Pediatric Infectious Disease Journal, 2018)
In brackets after ≈: the same amount, converted by molar mass. Starred links: 1 amine or outer side, 2 acyl side, 3 side chain; linkers in the order of their positions; H or OH if unused. Positions of bridges follow the written chain, without caps; N, C: chain ends. Non-standard residues stand in square brackets, D forms with d. Residues, ends and D or L forms follow the SMILES beside them. *: point of attachment. hTyr(3S-OH,4S-OH,3'-OSO3H) = N[C@H](C(=O)O)[C@H](O)[C@@H](O)c1ccc(O)c(OS(=O)(=O)O)c1; Orn(4R-OH,5R-OH) = O=C([C@H](C[C@@H](O)[C@@H](O)N[*:3])N[*:1])[*:2]; Pro(3S-OH,4S-Me) = C[C@H]1CN[C@H](C(=O)O)[C@H]1O; X1 = CCCCCOc1ccc(-c2cc(-c3ccc(C(=O)*)cc3)no2)cc1; Gln(3R-OH) = NC(=O)C[C@@H](O)[C@H](N)C(=O)O; Hyp = O=C(O)[C@@H]1C[C@@H](O)CN1

How the values were obtained:
Population PK model = assay type: in vivo, human infants; settings: 2-compartment population PK model, 64 infants
Summary of the method: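 The dataset was 287 HPLC-measured plasma concentrations from 64 infants aged 3–119 days in 4 pediatric trials, at doses of 0.75–10 mg/kg. A 2-compartment model was fitted in Pmetrics, with infusion into the central compartment and observations weighted by inverse assay variance. Clearance was allometrically scaled. Clearance and volume were normalized to the 1.8 kg mean weight. Kcp and Kpc are central↔peripheral transfer rates. Fit was assessed from observed versus predicted values, r2, bias and imprecision.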

Candida = experiment: MIC values of isolates from infants with invasive candidiasis; assay type: cell-based
[1] = system: hematogenous Candida meningoencephalitis; settings: rabbit model of hematogenous Candida meningoencephalitis; cited from earlier work

CCCCCOc1ccc(-c2cc(-c3ccc(C(=O)N[C@H]4C[C@@H](O)[C@@H](O)NC(=O)[C@@H]5[C@@H](O)[C@@H](C)CN5C(=O)[C@H]([C@H](O)CC(N)=O)NC(=O)[C@H]([C@H](O)[C@@H](O)c5ccc(O)c(OS(=O)(=O)O)c5)NC(=O)[C@@H]5C[C@@H](O)CN5C(=O)[C@H]([C@@H](C)O)NC4=O)cc3)no2)cc1 [micafungin] (X1-[Orn(4R-OH,5R-OH)]T[Hyp][hTyr(3S-OH,4S-OH,3'-OSO3H)][Gln(3R-OH)][Pro(3S-OH,4S-Me)]; lactam 1-C)
Vstd (volume in the central compartment), median (Population PK model; normalized to 1.8 kg, median): 0.43 L/1.8 kg
Kcp (rate of drug moving from the central to the peripheral compartment), mean (Population PK model; mean (range)): 1.74 (0.035–5.966) h^–1
Kpc (rate of drug moving from the peripheral to the central compartment), mean (Population PK model; mean (range)): 1.92 (0.090–5.970) h^–1
Kcp, median (Population PK model; median): 0.99 h^–1
Kpc, median (Population PK model; median): 2.00 h^–1
MIC90 (Candida; isolates of infants in the 2 mg/kg study (n = 17)): 1 µg/mL (≈ 0.787 µM)
MIC90 (Candida; isolates of infants in the 10 mg/kg study (n = 12)): 2 µg/mL (≈ 1.57 µM)
AUC:MIC ratio PD target for near-maximal effect [1]: 1332
CNS PD target AUC for near-maximal effect [1]: approximately 166.5 mg·h/L
